This assay addresses T1, Proteinase-activated receptor 1 (Homo sapiens, UniProt P25116).
T1 sequence (P25116 whole entry): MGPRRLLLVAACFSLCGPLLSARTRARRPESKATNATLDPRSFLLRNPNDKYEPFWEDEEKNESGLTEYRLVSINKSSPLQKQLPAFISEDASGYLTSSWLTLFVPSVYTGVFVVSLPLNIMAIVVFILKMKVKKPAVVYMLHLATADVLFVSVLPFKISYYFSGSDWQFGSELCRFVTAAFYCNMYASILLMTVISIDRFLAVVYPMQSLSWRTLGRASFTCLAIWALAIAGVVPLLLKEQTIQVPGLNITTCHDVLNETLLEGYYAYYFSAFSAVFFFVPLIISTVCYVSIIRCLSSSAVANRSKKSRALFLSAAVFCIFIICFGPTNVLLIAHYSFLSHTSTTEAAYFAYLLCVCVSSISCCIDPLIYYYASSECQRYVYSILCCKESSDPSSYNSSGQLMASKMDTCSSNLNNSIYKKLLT
Put plainly: Negative allosteric modulation of PAR1 in human EAhy926 cells assessed as reduction in TFLLRN-NH2-induced intracellular calcium mobilization incubated for 15 mins followed by TFLLRN-NH2 addition by Fluo-4-AM dye based fluorescence assay. The essentials: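 Adherent EA.hy926 endothelial cells in 96-well format, intracellular Ca2+ mobilization triggered by PAR1 agonist TFLLRN-NH2 at 5 µM; single-point % inhibition at 10 µM (n = 4 wells, SEM); 7-point concentration-response curves, 3 wells per concentration, pIC50 from 4-variable non-linear regression; average IC50 ± SEM over independent assays.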
(Calcium flux is commonly read through the fluorescence of an indicator in the cells.)

As usually defined, the IC50 is the point on the concentration scale where inhibition reaches its midpoint. For `CCCC(=O)Nc1cccc(NC(=O)c2ccccc2Br)c1`, the IC50 worked out at 794 nM.

(Values after BindingDB's records for doi:10.1016/j.bmc.2019.06.043 (Marquette University, 2019).)
